Assay results reported in ChEMBL document CHEMBL1165866, “Design, synthesis, and in vitro antitumor evaluation of novel diaryl ureas derivatives” (Eur J Med Chem, 2010).

Tests used:
A549 [1] = assay: Cytotoxicity against human A549 cells assessed as growth inhibition after 72 hrs by MTT based WST-8 assay; type: functional, cell-based; conditions: A549, 72 h
Procedure, shortened: (§1)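 Cells in RPMI1640 with 10% FBS were seeded at 5.0×10^3 cells/well and left to adhere for 4 h at 37 °C, 5% CO2. Compound was then added for 72 h. Medium was removed and WST-8 reagent (stock: 5 mM WST-8, 0.2 mM 1-methoxyphenazinium salt, 150 mM NaCl) was added for 1.5 h at 37 °C. A450 was read with 650 nm correction. IC50 was taken from concentration–response curves as % of vehicle-control absorbance.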

MDA-MB-231 [2] = assay: Cytotoxicity against human MDA-MB-231 cells assessed as growth inhibition at 10 uM after 72 hrs by MTT based WST-8 assay; type: functional; conditions: MDA-MB-231, 72 h, read-out: GI
Procedure, shortened: (§2)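 Single-concentration screen at 10 μM. Cells in RPMI1640 with 10% FBS were seeded at 5.0×10^3 cells/well, adhered for 4 h, then exposed for 72 h at 37 °C, 5% CO2. Medium was removed and WST-8 reagent added for 1.5 h. Absorbance was read at 450 nm with 650 nm correction and growth was expressed as percentage of vehicle-control absorbance.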

A549 [3] = assay: Cytotoxicity against human A549 cells assessed as growth inhibition at 10 uM after 72 hrs by MTT based WST-8 assay; type: functional; conditions: A549, 72 h, read-out: GI; procedure, shortened: as §2
MDA-MB-231 [4] = assay: Cytotoxicity against human MDA-MB-231 cells assessed as growth inhibition after 72 hrs by MTT based WST-8 assay; type: functional, cell-based; conditions: MDA-MB-231, 72 h; procedure, shortened: as §1

SMILES	IC50 (A549 [1]) [µM]	inhibition of growth at 10 µM (MDA-MB-231 [2]) [%]	inhibition of growth at 10 µM (A549 [3]) [%]	IC50 (MDA-MB-231 [4]) [µM]
O=C(Nc1ccc(Oc2ccc(-c3nccs3)cc2)cc1)Nc1cc(Br)cc(C(F)(F)F)c1	2.71	72.8	81.7	4.19
O=C(Nc1ccc(Oc2ccc(-c3ncc[nH]3)cc2)cc1)Nc1ccc(Cl)c(C(F)(F)F)c1	7.09	38.1	67.9	–
O=C(Nc1ccc(Oc2ccc(-c3nccs3)cc2)cc1)Nc1cccc(C(F)(F)F)c1	5.56	64.1	71.5	9.55
CNC(=O)c1cc(Oc2ccc(NC(=O)Nc3ccc(Cl)c(C(F)(F)F)c3)cc2)ccn1 [SORAFENIB]	5.21	79.6	81.2	7.62
O=C(Nc1ccc(Oc2ccc(-c3nccs3)cc2)cc1)Nc1ccc(F)c(C(F)(F)F)c1	4.98	71.8	76.4	8.66
O=C(Nc1ccc(Oc2ccc(-c3ncc[nH]3)cc2)cc1)Nc1cc(C(F)(F)F)ccc1Cl	–	32.3	22.3	–
COC(=O)c1sccc1NC(=O)Nc1ccc(Oc2ccc(-c3ncc[nH]3)cc2)cc1	–	-1.46	2.34	–
O=C(Nc1ccc(Cl)cc1)Nc1ccc(Oc2ccc(-c3nccs3)cc2)cc1	–	32.5	17.7	–
O=C(Nc1ccc(Oc2ccc(-c3nccs3)cc2)cc1)Nc1ccc(Cl)c(C(F)(F)F)c1	3.81	69.6	77.6	6.06
Cc1ccc(NC(=O)Nc2ccc(Oc3ccc(-c4nccs4)cc3)cc2)cc1	–	22.8	15.6	–
O=C(Nc1ccc(Oc2ccc(-c3ncc[nH]3)cc2)cc1)Nc1cc(Br)cc(C(F)(F)F)c1	–	-13.6	44.1	–
O=C(Nc1ccc(Oc2ccc(-c3nccs3)cc2)cc1)Nc1ccc(F)c(Cl)c1	–	43.9	37.3	–
COC(=O)c1sccc1NC(=O)Nc1ccc(Oc2ccc(-c3nccs3)cc2)cc1	–	11	6.78	–
O=C(Nc1ccc(Oc2ccc(-c3nccs3)cc2)cc1)Nc1cc(C(F)(F)F)ccc1Cl	7.04	60.4	75.5	8.9
O=C(Nc1ccc(Oc2ccc(-c3ncc[nH]3)cc2)cc1)Nc1ccc(F)c(Cl)c1	–	4.2	14.6	–
O=C(Nc1ccc(Oc2ccc(-c3ncc[nH]3)cc2)cc1)Nc1ccc(Cl)c([N+](=O)[O-])c1	–	3.36	12.4	–
O=C(Nc1ccc(Oc2ccc(-c3nccs3)cc2)cc1)Nc1ccc(Cl)c([N+](=O)[O-])c1	3.89	72.8	77.1	6.87
O=C(Nc1ccc(Cl)cc1)Nc1ccc(Oc2ccc(-c3ncc[nH]3)cc2)cc1	–	47.6	8.86	–
O=C(Nc1ccc(Oc2ccc(-c3ncc[nH]3)cc2)cc1)Nc1cccc(C(F)(F)F)c1	–	28.1	30	–
Cc1ccc(NC(=O)Nc2ccc(Oc3ccc(-c4ncc[nH]4)cc3)cc2)cc1	–	49.3	24.6	–
O=C(Nc1ccccc1)Nc1ccc(Oc2ccc(-c3ncc[nH]3)cc2)cc1	–	11.4	7.09	–
O=C(Nc1ccc(Oc2ccc(-c3ncc[nH]3)cc2)cc1)Nc1ccc(F)c(C(F)(F)F)c1	10.5	26.6	63.3	–
